{"source": "paper PMC5522708", "about": "(Archives of biochemistry and biophysics, 2016)", "key": {"human renalase": {"target": "human renalase (Homo sapiens, UniProt Q5VYX0)", "sequence (Q5VYX0 18-342)": "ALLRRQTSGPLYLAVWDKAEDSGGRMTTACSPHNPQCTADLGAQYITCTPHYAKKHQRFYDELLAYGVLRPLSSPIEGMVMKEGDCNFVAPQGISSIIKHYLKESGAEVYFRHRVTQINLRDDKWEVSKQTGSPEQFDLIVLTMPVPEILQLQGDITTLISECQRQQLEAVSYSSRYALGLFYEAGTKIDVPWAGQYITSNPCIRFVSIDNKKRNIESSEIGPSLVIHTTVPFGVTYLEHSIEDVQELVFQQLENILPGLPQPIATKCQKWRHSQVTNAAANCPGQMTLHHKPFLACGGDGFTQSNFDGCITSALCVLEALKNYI", "type": "biochemical, H. sapiens", "conditions": "for inhibition of 6DHNAD oxidation (reductive half reaction): 173 µM 6DHNAD, anaerobic"}, "renalase": {"test_system": "renalase", "assay": "HPLC substrate analysis of reduced NR and NMN isomers with renalase", "type": "biochemical", "conditions": "~12.5 µM renalase, 10 min, HPLC of borohydride-reduced mixtures, pH 7.5", "summary_of_the_method": "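Each mixture was split: one half received renalase, the other served as the no-enzyme and stability control. After 10 min, enzyme was removed by 10 kDa ultrafiltration. Filtrates ran on isocratic C18 HPLC (same buffer) with detection at 260/370 nm, corrected for dilution.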"}, "HsRen (human renalase)": {"target": "HsRen (human renalase)", "conditions": "cited from earlier work; for binding constants of the products: earlier work, no reference given"}, "[1]": {"target": "HsRen (renalase from H. sapiens) (Homo sapiens, UniProt Q5VYX0)", "sequence (Q5VYX0 18-342)": "as above", "assay": "Reductive half-reaction of HsRen", "type": "biochemical", "conditions": "anaerobic, 25 °C; for increase in kred/Kd on addition of ADP: ADP 4–5 mM", "summary_of_the_method": "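Anaerobic stopped-flow was run at 25 °C in 20 mM HEPES, pH 7.5, with glucose/glucose oxidase O2 scavenging. HsRen was 6–11 µM post-mix, and flavin reduction was read at 458 nm. DHNR runs included 2 mM octyl-β-glucoside.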"}, "[2]": {"target": "specific enzymes that have β-NADH as substrate", "conditions": "competitive; cited from earlier work"}, "[3]": {"test_system": "E.coli malate dehydrogenase", "conditions": "competitive; cited from earlier work"}}}
{"smiles": "NC(=O)C1=CN([C@@H]2O[C@H](COP(=O)(O)O)[C@@H](O)[C@H]2O)C=CC1", "note": "[4DHNMN, 4-dihydronicotinamide mononucleotide]", "values": [{"measurement": "difference in the Kd for 4DHNMN compared to 4DHNR", "setting": "human renalase; HsRen", "value": "six-fold"}, {"measurement": "inhibition of 6DHNAD oxidation (reductive half reaction)", "setting": "human renalase; HsRen", "value": "inhibitory"}]}
{"smiles": "NC(=O)C1=CC=CN([C@@H]2O[C@H](CO)[C@@H](O)[C@H]2O)C1", "note": "[2DHNR]", "values": [{"measurement": "consumed by renalase (substrate)", "setting": "renalase", "value": "consumed"}]}
{"smiles": "NC(=O)c1ccc[n+]([C@@H]2O[C@H](COP(=O)([O-])O)[C@@H](O)[C@H]2O)c1", "note": "[NMN^+, nicotinamide mononucleotide]", "values": [{"measurement": "inhibition of 6DHNAD oxidation (reductive half reaction)", "setting": "human renalase; HsRen", "value": "did not yield any substrate inhibition"}]}
{"smiles": "NC(=O)C1=CC=CN([C@@H]2O[C@H](COP(=O)(O)O)[C@@H](O)[C@H]2O)C1", "note": "[2DHNMN, 2-dihydronicotinamide mononucleotide]", "values": [{"measurement": "consumed by renalase (substrate)", "setting": "renalase", "value": "consumed"}]}
{"smiles": "NC(=O)c1ccc[n+]([C@@H]2O[C@H](CO)[C@@H](O)[C@H]2O)c1", "note": "[NR^+, nicotinamide riboside]", "values": [{"measurement": "IC50", "setting": "human renalase", "value": "> 7.3", "unit": "mM"}, {"measurement": "inhibition of 6DHNAD oxidation (reductive half reaction)", "setting": "human renalase; HsRen", "value": "did not yield any substrate inhibition"}]}
{"smiles": "NC(=O)c1ccc[n+]([C@@H]2O[C@H](COP(=O)([O-])OP(=O)(O)OC[C@H]3O[C@@H](n4cnc5c(N)ncnc54)[C@H](OP(=O)(O)O)[C@@H]3O)[C@@H](O)[C@H]2O)c1", "note": "[β-NADP^+, oxidized nicotinamide adenine dinucleotide phosphate]", "values": [{"measurement": "binding constants of the products", "setting": "HsRen (human renalase)", "value": "low millimolar"}]}
{"smiles": "NC(=O)C1=CN([C@@H]2O[C@H](CO)[C@@H](O)[C@H]2O)CC=C1", "note": "[6DHNR, 6-dihydornicotinamide riboside]", "values": [{"measurement": "increase in kred/Kd on addition of ADP", "setting": "[1]; pH 7.5", "value": 7, "unit": "fold"}, {"measurement": "increase in kred/Kd on addition of ADP", "setting": "[1]; pH 7.5, listed as 6-dihydronicotinamide riboside", "value": "seven"}, {"measurement": "consumed by renalase (substrate)", "setting": "renalase", "value": "consumed"}]}
{"smiles": "Nc1ncnc2c1ncn2[C@@H]1O[C@H](COP(=O)(O)O)[C@@H](O)[C@H]1O", "note": "[AMP, adenosine monophosphate]", "values": [{"measurement": "inhibition of 6DHNAD oxidation (reductive half reaction)", "setting": "human renalase; HsRen", "value": "did not show measureable inhibition"}]}
{"smiles": "Nc1ncnc2c1ncn2[C@@H]1O[C@H](COP(=O)(O)OP(=O)(O)O)[C@@H](O)[C@H]1O", "note": "[ADP, adenosine diphosphate]", "values": [{"measurement": "Kd", "setting": "human renalase", "value": 15, "unit": "mM"}]}
{"smiles": "CNC(=O)c1cccnc1", "note": "[methyl nicotinamide]", "values": [{"measurement": "inhibition of 6DHNAD oxidation (reductive half reaction)", "setting": "human renalase; HsRen", "value": "did not show measureable inhibition"}]}
{"smiles": "NC(=O)C1=CN(C2OC(COP(=O)(O)O)C(O)C2O)CC=C1", "note": "(centres unmarked) [6DHNMN, 6-dihyronicotinamide mononucleotide]", "values": [{"measurement": "effect of AMP counterpart ligand on kred/Kd", "setting": "[1]; pH 7.5", "value": "no measurable difference"}, {"measurement": "consumed by renalase (substrate)", "setting": "renalase", "value": "consumed"}]}
{"smiles": "NC(=O)C1=CN([C@@H]2O[C@H](CO)[C@@H](O)[C@H]2O)C=CC1", "note": "[4DHNR, 4-dihydronicotinamide riboside]", "values": [{"measurement": "inhibition of 6DHNAD oxidation (reductive half reaction)", "setting": "human renalase; HsRen", "value": "inhibitory"}]}
{"smiles": "NC(=O)c1ccc[n+]([C@@H]2O[C@H](COP(=O)([O-])OP(=O)(O)OC[C@H]3O[C@@H](n4cnc5c(N)ncnc54)[C@H](O)[C@@H]3O)[C@@H](O)[C@H]2O)c1", "note": "[β-NAD^+, oxidized nicotinamide adenine dinucleotide]", "values": [{"measurement": "binding constants of the products", "setting": "HsRen (human renalase)", "value": "low millimolar"}]}
{"smiles": "NC(=O)c1cccnc1", "note": "[nicotinamide]", "values": [{"measurement": "IC50", "setting": "human renalase", "value": "> 68", "unit": "mM"}, {"measurement": "inhibition of 6DHNAD oxidation (reductive half reaction)", "setting": "human renalase; HsRen", "value": "did not show measureable inhibition"}]}
{"smiles": "NC(=O)C1=CN([C@@H]2O[C@H](COP(=O)(O)OP(=O)(O)OC[C@H]3O[C@@H](n4cnc5c(N)ncnc54)[C@H](O)[C@@H]3O)[C@@H](O)[C@H]2O)CC=C1", "note": "[6DHNAD, 6-dihydronicotinamide adenine dinucleotide]", "values": [{"measurement": "Ki values", "setting": "[2]", "value": "sub-micromolar range"}, {"measurement": "Kd", "setting": "HsRen (human renalase); read-out: measured dissociation constant for the substrate", "value": 0.173, "unit": "mM"}, {"measurement": "Ki", "setting": "[3]", "value": 34, "unit": "nM"}]}
